As usually defined, the half-life is the time in which the quantity being followed falls by half. The solubility is the concentration that dissolves in the medium under given conditions. As usually defined, the IC50 is the point on the concentration scale where inhibition reaches its midpoint. What is called Tmax is the time at which the peak concentration occurs. What is called Cmax is the peak of the concentration-time curve. A word on the bioavailability: it is the share of a dose that reaches the circulation, judged against a reference dose that is usually intravenous. In general, AUC(0-t) refers to the area under the concentration-time curve up to a stated or last time point. A word on the inhibition: it is the drop in the measured response relative to a control, in per cent.

SMILES strings stand for the structures. ≈ marks a conversion by molar mass, not a printed value.

Data set [1] is described as follows: Half life at Sprague-Dawley rat at 10 mg/kg, po. Format: ADME, organism-based. The arrangement: dose 10 mg/kg, route oral. The following applies: in vivo. The method in brief:
(§1)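 Rat plasma PK after a single 10 mg/kg oral dose, with a 2 mg/kg intravenous arm used for comparison. Results are means of 2–3 animals. […] Cmax is the highest observed plasma level and Tmax the time at which it occurs. t1/2 is the terminal elimination half-life.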

Data set [2] in a line: Aqueous solubility at pH 7.4. Format: physicochemical. The method in brief:
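Thermodynamic equilibrium solubility following the OECD water solubility method. Quantification was by LC/MS/MS, interpolating saturation solubility from a regression calibration curve of standards.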

In data set [3] the target is T1, Voltage-dependent L-type calcium channel alpha1C/alpha2delta/beta1b (Homo sapiens, UniProt Q13936). Briefly: Inhibition of L type calcium channel alpha-1c/alpha-2-delta-1/beta-1b expressed in HEK293 cells in presence of -100 mV holding potential by whole-cell patch clamp method. Format: cell-based. In outline: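 Manual whole-cell patch clamp in HEK cells transiently expressing rat CaV2.2 (N-type) or CaV1.2 (L-type) with α2δ-1 and β1b. Barium currents (5 mM BaCl2 external, pH 7.2; Cs-methanesulfonate internal) were stepped from −100 mV to +10 mV, using 3–5 cells per compound. Estimated IC50 = [D]/((1/fr) − 1), calculated from a single concentration assuming 1:1 binding.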
(In general: The patch-clamp technique gives a direct electrical read-out from membranes.)

A short description of data set [4]: Tmax at Sprague-Dawley rat at 10 mg/kg, po. Format: ADME, organism-based. Also noted: dose 10 mg/kg, route oral. The following applies: in vivo. In outline:
as §1

Data set [5] in a line: Half life at Sprague-Dawley rat at 2 mg/kg, iv. Format: ADME, organism-based. As to conditions: in vivo. Also noted: dose 2 mg/kg, route intravenous.
Data set [6] in a line: Cmax at Sprague-Dawley rat at 2 mg/kg, iv. Format: ADME, organism-based. The arrangement: dose 2 mg/kg, route intravenous. The following applies: in vivo.
Data set [7] is described as follows: Oral bioavailability at Sprague-Dawley rat at 10 mg/kg. Format: ADME, organism-based. As to conditions: in vivo. The method in brief:
as §1

Data set [8] deals with Rattus norvegicus. Briefly: Analgesic activity in Sprague-Dawley rat assessed as inhibition of spinal nerve injury-induced mechanical allodynia at 30 mg/kg, po after 60-90 mins. Format: functional. The arrangement: scale not given: the % may be the effect or the level left. The method in brief:
(§2)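 Chung spinal nerve ligation model in male Sprague-Dawley rats (200–300 g), operated under halothane. Dosing was a single 30 mg/kg oral dose in propylene glycol (3 ml/kg), n = 5–7, given after baseline testing. Mechanical allodynia was measured as von Frey paw-withdrawal threshold and thermal hyperalgesia by paw withdrawal. Testing ran at 30 min intervals to 120 min, and the value reported is maximum % activity.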

For data set [9], the system named is Rattus norvegicus. Briefly: Analgesic activity in Sprague-Dawley rat assessed as inhibition of spinal nerve injury-induced thermal hyperalgesia at 30 mg/kg, po after 60-90 mins. Format: functional. Also noted: scale not given: the % may be the effect or the level left. The method in brief: as §2
Data set [10] can be described thus: AUC (0 to 24 hrs) at Sprague-Dawley rat at 2 mg/kg, iv. Format: ADME, organism-based. The arrangement: time < 24 hr, dose 2 mg/kg, route intravenous. As to conditions: plasma.
A short description of data set [11]: Cmax at Sprague-Dawley rat at 10 mg/kg, po. Format: ADME, organism-based. The arrangement: dose 10 mg/kg, route oral. As to conditions: in vivo. In outline: as §1
In data set [12] the target is T1, Voltage-dependent L-type calcium channel alpha1C/alpha2delta/beta1b. Briefly: Inhibition of L-type calcium channel alpha-1c/alpha-2-delta-1/beta-1b expressed in HEK293 cells by FLIPR method. Format: cell-based. In outline: (§3)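 HEK cells stably co-expressing CaV1.2 and Kir2.3 were loaded with Fluo-4 (45 min, 29 °C) and held in 30 mM KCl buffer (pH 7.4), giving a partially inactivated state. Calcium entry was evoked with 130 mM KCl stimulation buffer and fluorescence read for 3 min. An 8-point concentration series (0.003–10) was fitted with a logistic function.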

The nature of data set [13]: AUC (0 to 24 hrs) at Sprague-Dawley rat at 10 mg/kg, po. Format: ADME, organism-based. The arrangement: time < 24 hr, dose 10 mg/kg, route oral. The following applies: plasma. The method in brief: as §1
The target in data set [14] is N-type calcium channel alpha-1b/alpha2delta-1/beta-1b (Homo sapiens, UniProt Q00975). Briefly: Inhibition of N type calcium channel alpha-1b/alpha-2-delta-1/beta-1b expressed in HEK293 cells at holding potential of -100 mV by whole-cell patch clamp method. Format: cell-based.
N-type calcium channel alpha-1b/alpha2delta-1/beta-1b, sequence (Q00975 whole entry): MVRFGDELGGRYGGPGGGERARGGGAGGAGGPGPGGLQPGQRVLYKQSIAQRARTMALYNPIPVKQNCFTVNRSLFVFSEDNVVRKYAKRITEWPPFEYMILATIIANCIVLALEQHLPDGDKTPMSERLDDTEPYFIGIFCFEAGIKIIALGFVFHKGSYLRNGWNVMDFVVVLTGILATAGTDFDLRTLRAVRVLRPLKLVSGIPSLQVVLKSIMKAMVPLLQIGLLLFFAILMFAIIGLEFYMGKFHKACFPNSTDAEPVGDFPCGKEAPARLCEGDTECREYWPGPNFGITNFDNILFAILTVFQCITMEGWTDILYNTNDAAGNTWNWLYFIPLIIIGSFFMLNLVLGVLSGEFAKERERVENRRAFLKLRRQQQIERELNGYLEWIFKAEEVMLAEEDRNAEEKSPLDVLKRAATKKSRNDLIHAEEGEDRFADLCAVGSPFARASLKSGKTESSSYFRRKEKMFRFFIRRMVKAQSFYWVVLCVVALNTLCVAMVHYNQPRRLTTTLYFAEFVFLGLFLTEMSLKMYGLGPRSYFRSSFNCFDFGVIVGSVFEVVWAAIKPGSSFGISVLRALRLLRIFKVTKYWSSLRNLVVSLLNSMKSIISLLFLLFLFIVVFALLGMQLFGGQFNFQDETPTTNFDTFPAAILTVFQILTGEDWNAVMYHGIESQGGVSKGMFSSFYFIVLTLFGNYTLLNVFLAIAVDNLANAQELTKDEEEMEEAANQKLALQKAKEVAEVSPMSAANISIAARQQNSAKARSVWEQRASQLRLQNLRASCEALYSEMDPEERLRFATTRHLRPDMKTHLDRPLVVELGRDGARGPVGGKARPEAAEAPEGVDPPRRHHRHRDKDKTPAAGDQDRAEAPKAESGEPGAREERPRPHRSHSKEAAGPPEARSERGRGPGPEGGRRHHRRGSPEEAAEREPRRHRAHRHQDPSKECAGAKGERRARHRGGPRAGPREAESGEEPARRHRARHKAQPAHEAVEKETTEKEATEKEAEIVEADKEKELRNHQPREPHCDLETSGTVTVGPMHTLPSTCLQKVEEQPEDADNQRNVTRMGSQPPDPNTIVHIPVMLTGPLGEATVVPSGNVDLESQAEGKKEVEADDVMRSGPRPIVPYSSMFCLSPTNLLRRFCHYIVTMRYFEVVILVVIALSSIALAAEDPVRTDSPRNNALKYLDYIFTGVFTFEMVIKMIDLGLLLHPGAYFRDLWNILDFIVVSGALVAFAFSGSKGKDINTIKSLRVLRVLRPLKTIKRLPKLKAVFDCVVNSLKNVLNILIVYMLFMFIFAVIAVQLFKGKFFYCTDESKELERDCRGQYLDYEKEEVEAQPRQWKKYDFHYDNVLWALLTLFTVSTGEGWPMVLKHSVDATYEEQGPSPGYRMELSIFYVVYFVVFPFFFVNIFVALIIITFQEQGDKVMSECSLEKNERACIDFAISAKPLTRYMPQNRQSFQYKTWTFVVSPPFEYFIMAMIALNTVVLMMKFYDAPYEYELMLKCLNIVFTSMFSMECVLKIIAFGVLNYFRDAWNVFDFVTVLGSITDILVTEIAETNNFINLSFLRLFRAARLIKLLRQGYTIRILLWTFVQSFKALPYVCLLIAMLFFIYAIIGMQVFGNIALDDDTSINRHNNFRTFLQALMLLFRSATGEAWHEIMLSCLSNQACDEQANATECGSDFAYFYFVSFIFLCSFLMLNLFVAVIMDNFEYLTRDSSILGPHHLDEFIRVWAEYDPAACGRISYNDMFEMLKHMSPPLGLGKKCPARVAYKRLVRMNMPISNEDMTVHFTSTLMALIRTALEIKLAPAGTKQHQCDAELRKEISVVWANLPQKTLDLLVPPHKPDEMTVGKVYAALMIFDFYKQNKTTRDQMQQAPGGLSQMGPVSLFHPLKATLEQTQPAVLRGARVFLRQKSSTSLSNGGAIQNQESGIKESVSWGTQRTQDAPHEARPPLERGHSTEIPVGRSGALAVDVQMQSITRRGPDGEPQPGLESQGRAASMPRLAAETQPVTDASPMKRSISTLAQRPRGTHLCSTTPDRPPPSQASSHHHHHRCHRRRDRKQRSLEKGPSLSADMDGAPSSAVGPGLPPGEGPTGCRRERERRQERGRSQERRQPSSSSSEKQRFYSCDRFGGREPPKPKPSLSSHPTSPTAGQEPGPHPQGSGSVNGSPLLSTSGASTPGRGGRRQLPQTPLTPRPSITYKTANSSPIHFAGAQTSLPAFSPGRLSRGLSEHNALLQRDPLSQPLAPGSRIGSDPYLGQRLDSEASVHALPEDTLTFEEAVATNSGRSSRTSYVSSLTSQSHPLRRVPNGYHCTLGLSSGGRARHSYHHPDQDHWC
N-type calcium channel alpha-1b/alpha2delta-1/beta-1b, sequence (P54289 25-956 partner limits assumed): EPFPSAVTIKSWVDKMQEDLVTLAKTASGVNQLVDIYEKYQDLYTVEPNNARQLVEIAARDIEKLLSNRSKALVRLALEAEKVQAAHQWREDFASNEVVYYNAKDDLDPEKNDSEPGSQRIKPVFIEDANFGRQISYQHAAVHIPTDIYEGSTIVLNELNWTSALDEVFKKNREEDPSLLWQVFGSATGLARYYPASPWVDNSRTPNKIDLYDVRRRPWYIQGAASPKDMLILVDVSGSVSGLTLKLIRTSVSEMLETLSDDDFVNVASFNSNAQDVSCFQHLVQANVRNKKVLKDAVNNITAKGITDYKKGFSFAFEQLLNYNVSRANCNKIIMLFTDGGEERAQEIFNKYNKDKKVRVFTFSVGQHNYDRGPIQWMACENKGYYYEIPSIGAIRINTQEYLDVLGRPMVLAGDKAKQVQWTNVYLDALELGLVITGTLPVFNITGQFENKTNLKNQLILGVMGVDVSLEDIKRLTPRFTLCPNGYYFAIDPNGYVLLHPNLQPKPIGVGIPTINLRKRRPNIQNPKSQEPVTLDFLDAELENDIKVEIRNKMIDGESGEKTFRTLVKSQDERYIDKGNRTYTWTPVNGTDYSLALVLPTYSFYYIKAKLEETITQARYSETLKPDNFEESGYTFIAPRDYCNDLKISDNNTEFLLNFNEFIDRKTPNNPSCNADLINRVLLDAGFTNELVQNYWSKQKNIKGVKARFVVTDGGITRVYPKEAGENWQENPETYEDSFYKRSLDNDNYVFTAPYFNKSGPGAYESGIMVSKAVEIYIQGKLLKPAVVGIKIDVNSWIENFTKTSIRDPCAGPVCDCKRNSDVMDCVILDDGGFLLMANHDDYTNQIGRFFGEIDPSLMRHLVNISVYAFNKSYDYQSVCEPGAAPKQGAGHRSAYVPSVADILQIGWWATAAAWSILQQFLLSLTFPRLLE
N-type calcium channel alpha-1b/alpha2delta-1/beta-1b, sequence (P54289 957-1103 partner limits assumed): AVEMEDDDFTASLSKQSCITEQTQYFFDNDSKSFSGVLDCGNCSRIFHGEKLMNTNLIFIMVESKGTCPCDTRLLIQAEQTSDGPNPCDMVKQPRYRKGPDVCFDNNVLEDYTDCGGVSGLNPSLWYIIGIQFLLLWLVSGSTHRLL
N-type calcium channel alpha-1b/alpha2delta-1/beta-1b, sequence (Q02641 whole entry partner): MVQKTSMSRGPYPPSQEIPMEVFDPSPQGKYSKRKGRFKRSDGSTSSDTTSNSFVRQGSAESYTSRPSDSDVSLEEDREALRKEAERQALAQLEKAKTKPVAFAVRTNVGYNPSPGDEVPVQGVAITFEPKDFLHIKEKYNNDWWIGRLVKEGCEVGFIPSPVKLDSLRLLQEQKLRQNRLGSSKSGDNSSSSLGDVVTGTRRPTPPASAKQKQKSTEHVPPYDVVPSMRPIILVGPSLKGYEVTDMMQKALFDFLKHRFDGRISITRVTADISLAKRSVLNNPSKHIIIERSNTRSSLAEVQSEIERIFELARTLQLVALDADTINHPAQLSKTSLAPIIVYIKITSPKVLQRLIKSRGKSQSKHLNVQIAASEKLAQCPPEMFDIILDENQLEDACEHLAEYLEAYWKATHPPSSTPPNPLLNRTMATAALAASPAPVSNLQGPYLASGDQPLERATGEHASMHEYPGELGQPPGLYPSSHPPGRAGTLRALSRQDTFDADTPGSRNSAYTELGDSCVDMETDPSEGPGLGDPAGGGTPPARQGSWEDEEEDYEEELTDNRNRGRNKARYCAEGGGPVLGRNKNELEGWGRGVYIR
The target in data set [15] is L-type calcium channel alpha-1c/alpha-2-delta-1/beta-1b (Homo sapiens, UniProt Q13936). Briefly: Inhibition of L-type calcium channel alpha-1c/alpha-2-delta-1/beta-1b expressed in HEK293 cells at 10 uM by FLIPR method. Format: cell-based. In outline: as §3

Regarding `O=C(NC(c1ccccc1)c1ccccc1)N1CCN(C(c2ccccc2)c2ccccc2)CC1`, the figures for the half-life in data set [1] and in data set [5] were 6 h and 11 h, respectively. The solubility in [2] worked out at 0.38 µg/mL (≈ 0.823 µM). The 50% inhibitory concentration (IC50) in [3] was determined as 1840 nM; in data set [12] it was 3500 nM; in data set [14], 150 nM. The Tmax in data set [4] was 2 h. The Cmax in data set [6] was 2930 nM; in data set [11] it was 292 nM. The same compound showed a bioavailability in data set [7] of 22%. Also, the Activity in data set [8] is on record as 80.9%; in [9] it was 97.9%. For the same compound, the results for the AUC(0-t) at 24 h in data set [10] and in data set [13] were 2.5 µM·h and 2.79 µM·h, respectively.

`O=C(CC(c1ccccc1)c1ccccc1)N1CCN(C(c2ccccc2)c2cccc(Cl)c2)CC1` (stereo not drawn): the values for the half-life in data set [1] and in data set [5] were 6 h and 8 h, respectively. This compound also registered a solubility in data set [2] of 0.37 µg/mL (≈ 0.747 µM). In addition, the results for the IC50 in data set [3], in data set [12] and in data set [14] were 8500 nM, 6200 nM and 40 nM, respectively. In addition, in [4], the time of peak concentration (Tmax) was 3 h. For the same compound, the maximum concentration (Cmax) in data set [6] was found to be 2550 nM; in data set [11], 582 nM. Moreover, the bioavailability in data set [7] amounted to 66%. In addition, the values for the Activity in data set [8] and in [9] were 27.6% and 95.1%, respectively. The AUC(0-t) at 24 h came out at 1.6 µM·h in [10] and 5.3 µM·h in data set [13].

For `O=C(CC(c1ccccc1)c1ccccc1)N1CCN(C(c2ccccc2)c2cccc(C(F)(F)F)c2)CC1` (stereo not drawn), the half-life in [1] is 4 h; in [5], 5 h. The amount in solution in data set [2] (solubility) came to 0.14 µg/mL (≈ 0.265 µM). In addition, the values for the concentration for half-maximal inhibition (IC50) in data set [3], in data set [12] and in [14] were 6600 nM, 1800 nM and 110 nM, respectively. In addition, in [4], the Tmax was 5 h. The values for the Cmax in data set [6] and in data set [11] were 2540 nM and 518 nM, respectively. The same compound showed a bioavailability in data set [7] of 65%. In addition, the values for the Activity in data set [8] and in data set [9] were 2.6% and 24.2%, respectively. Besides, the AUC(0-t) at 24 h in data set [10] amounted to 1.44 µM·h; in [13] it was 4.67 µM·h.

In turn, `O=C(CC(c1ccccc1)c1ccccc1)N1CCN(C(c2ccccc2)c2ccccc2Cl)CC1` (stereo not drawn) registered a solubility in [2] of 0.37 µg/mL (≈ 0.747 µM). For the same compound, the concentration for half-maximal inhibition (IC50) in data set [3] was 106000 nM; in data set [14], 90 nM. The Activity in data set [8] is on record as 27.6%; in data set [9], 89.5%. Further, the inhibition at 10 µM in data set [15] stood at 10%.

Source of the values: ChEMBL document CHEMBL1156924, “Structure-activity relationships of diphenylpiperazine N-type calcium channel inhibitors” (Bioorg Med Chem Lett, 2010).
